Assay results as given in ChEMBL document CHEMBL4354813, “Design, Synthesis, and Pharmacological Evaluation of Potent Positive Allosteric Modulators of the Glucagon-like Peptide-1 Receptor (GLP-1R)” (J Med Chem, 2020).
Active and inactive are the calls of the source. The calls are words filed in the database; no cut-off is given here.

Columns and labels:
[1] = species: Rattus norvegicus; test: Improvement in GLP1(9-36)NH2-mediated glucose-stimulated insulin secretion in dispersed rat pancreatic islets at <10 uM incubated for 2 hrs by ELISA; type: functional
Method in brief: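 Dispersed rat islets pre-incubated 1 h in Krebs-Ringer (5.6 mM glucose), then 2 h at 37 °C at 15 mM glucose with GLP1(9-36)NH2 1, 10 or 100 nM ± compound 1 µM, DMSO vehicle. Supernatant insulin measured by HTRF-based ELISA, expressed as % of total insulin and n-fold vs respective control; N≥9 per condition.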

[2] = species: Rattus norvegicus; test: Inhibition of GLP1(9-36)NH2-mediated glucose-stimulated insulin secretion in dispersed rat pancreatic islets at 10 uM incubated for 2 hrs by ELISA; type: functional
Method in brief: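 Dispersed islets from male Sprague Dawley rats (collagenase digestion, Histopaque purification, Accutase dispersal, cultured up to 4 days). Pre-incubated 1 h in Krebs-Ringer with 5.6 mM glucose, then 2 h at 37 °C with 15 mM glucose, ±10 nM GLP1(9-36)NH2, ±compound 10 µM, DMSO vehicle; insulin by HTRF ELISA as % of total, n-fold vs control; N≥9.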

[3] = Cmax in C57Bl6 mouse at 10 mg/kg, po administered as single dose measured up to 24 hrs ESI-LC/MS-MS analysis; type: ADME, organism-based; set-up: dose 10 mg/kg, route oral; settings: in vivo
Method in brief: (§1)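 Single dose of compound: 3 mg/kg i.v. in solution (75% water : 25% of 75% Glycoferol/25% Cremophor) or 10 mg/kg p.o. as wet-milled suspension (0.6% methylcellulose, 0.5% Tween 80 in water); male Wistar rats n=3 per route, female C57Bl6 mice n=24 per route. Plasma sampled 0.25–24 h (p.o.), 0.083–24 h (i.v.); heparinized plasma, acetonitrile precipitation, ESI-LC/MS-MS (LOQ 1 ng/mL rat, 5 ng/mL mouse); noncompartmental analysis, linear trapezoidal.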

[4] = Oral bioavailability in Wistar rat at 10 mg/kg administered as single dose measured up to 24 hrs ESI-LC/MS-MS analysis; type: ADME, organism-based; settings: in vivo; method in brief: as §1
[5] = tested on: Mus musculus; test: Suppression of blood glucose concentration in 4.5 mg/kg, ip GLP1(9-36)NH2-treated GLP-1R (-/-) C57Bl/6J mouse model at 30 mg/kg, po dosed 1 hrs before test and treated with 60 mg/kg, po OATP/MRP2 inhibitor rifampicin 2.5 hrs prior to oral glucose-tolerance test; type: functional, organism-based
Method in brief: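 GLP-1R-/- male mice aged 10 weeks, n=6, fasted overnight. Rifampicin 60 mg/kg p.o. 2.5 h before the oGTT, compound p.o. 1 h before, with or without GLP1(9-36)NH2 i.p. 15 min before. Glucose 2 g/kg orally. Tail-vein blood glucose by glucometer at 0, 15, 30, 60 and 90 min.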

[6] = tested on: Mus musculus; test: Suppression of blood glucose concentration in ob/ob C57Bl/6J mouse model of T2DM at 30 mg/kg, po dosed 1 hrs before test and treated with 60 mg/kg, po OATP/MRP2 inhibitor rifampicin 2.5 hrs prior to oral glucose-tolerance test; type: functional, organism-based
Method in brief: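 Male ob/ob mice aged 10–11 weeks, n=7, randomised on blood glucose and fasted overnight. Rifampicin 60 mg/kg p.o. 2.5 h before the oGTT, compound 30 mg/kg p.o. 1 h before, GLP1(9-36)NH2 i.p. 15 min before, each given as indicated. Glucose 2 g/kg orally. Tail-vein glucose by glucometer at 0, 15, 30, 60 and 90 min.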

[7] = Metabolic lability in human liver microsomes incubated up to 20 mins by LC-MS/MS analysis
[8] = molecular target: Cytochrome P450 3A4 (Homo sapiens, UniProt P08684); test: Inhibition of CYP3A4 (unknown origin) using testosterone as substrate; type: ADME
Chain of Cytochrome P450 3A4 (P08684 whole entry): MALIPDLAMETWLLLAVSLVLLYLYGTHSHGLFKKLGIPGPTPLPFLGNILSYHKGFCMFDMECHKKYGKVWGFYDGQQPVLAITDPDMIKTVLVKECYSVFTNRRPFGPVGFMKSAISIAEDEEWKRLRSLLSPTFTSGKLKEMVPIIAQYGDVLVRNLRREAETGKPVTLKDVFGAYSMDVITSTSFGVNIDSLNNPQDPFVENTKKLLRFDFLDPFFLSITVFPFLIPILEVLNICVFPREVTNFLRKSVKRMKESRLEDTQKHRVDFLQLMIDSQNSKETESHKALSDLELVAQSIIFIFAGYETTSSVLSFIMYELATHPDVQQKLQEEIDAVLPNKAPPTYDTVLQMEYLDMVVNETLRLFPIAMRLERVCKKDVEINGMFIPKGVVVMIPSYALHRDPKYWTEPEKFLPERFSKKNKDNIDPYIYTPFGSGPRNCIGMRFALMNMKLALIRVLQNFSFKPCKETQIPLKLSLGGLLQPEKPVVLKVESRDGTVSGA

[9] = AUClast in C57Bl6 mouse at 10 mg/kg, po administered as single dose measured up to 24 hrs ESI-LC/MS-MS analysis; type: ADME, organism-based; set-up: dose 10 mg/kg, time < 24 hr, route oral; settings: in vivo; method in brief: as §1
[10] = Clearance in C57Bl6 mouse at 3 mg/kg, iv administered as single dose measured up to 24 hrs ESI-LC/MS-MS analysis; type: ADME, organism-based; settings: in vivo
Method in brief: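 Female C57Bl6 mice (n=24) given single 3 mg/kg i.v. in solution (75% water : 25% of 75% Glycoferol/25% Cremophor); plasma sampled at 0.083, 0.25, 0.5, 1, 2, 4, 6, 8, 24 h; heparinized plasma after acetonitrile protein precipitation analysed by ESI-LC/MS-MS (LOQ 5 ng/mL); noncompartmental parameters with linear trapezoidal calculation.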

[11] = tested on: Mus musculus; test: Suppression of blood glucose concentration in 0.3 to 4.5 mg/kg, ip GLP1(9-36)NH2-treated normoglycemic C57Bl/6J mouse at 30 mg/kg, po dosed 1 hrs before test by oral glucose-tolerance test; type: functional, organism-based
Method in brief: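 Male C57Bl/6J mice aged 10–11 weeks, n=6, fasted overnight. Rifampicin 60 mg/kg p.o. 2.5 h before the oGTT, compound p.o. 1 h before, GLP1(9-36)NH2 i.p. (0.3, 1, 3, 4.5 mg/kg) 15 min before. Glucose 2 g/kg orally. Tail-vein blood glucose by glucometer at 0, 15, 30, 60 and 90 min.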

[12] = Cmax in Wistar rat at 10 mg/kg, po administered as single dose treated 2 hrs after dosing with 40 mg/kg, po OATP/MRP2 inhibitor rifampicin and measured up to 24 hrs ESI-LC/MS-MS analysis; type: ADME, organism-based; set-up: dose 10 mg/kg, route oral; settings: in vivo
Method in brief: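 Male Wistar rats (n=3 per route) pretreated orally with rifampicin 40 mg/kg (0.6% methylcellulose, 0.5% Tween 80 in water) 2 h before compound, given 3 mg/kg i.v. in Glycoferol/Cremophor-water solution or 10 mg/kg p.o. wet-milled suspension. Plasma sampled up to 24 h; ESI-LC/MS-MS after acetonitrile precipitation (LOQ 1 ng/mL); noncompartmental analysis.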

[13] = Clearance in mouse hepatocytes assessed per million cells by LC-MS/MS analysis; type: ADME, cell-based, Hepatocyte
Method in brief: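 Intrinsic clearance in primary human hepatocytes ([…] as printed) or mouse hepatocytes, compound 0.5–5 µM; quinidine or ketoconazole added to define CYP2D6/CYP3A4 contribution; LC-MS/MS analysis.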

Row | Cmax [3] | bioavailability [4] | metabolized at 20 min [7] | IC50 [8] | AUC(0-t) at 24 h [9] | clearance [10] | Cmax [12] | CLH [13] | SMILES | Activity [1] | inhibition [2] | Activity [5] | Activity [6] | Activity [11]
1 | – | – | – | – | – | – | – | – | CC(O)CCN1C[C@H]2c3c(c4ccccc4n3C(=O)OC(C)(C)C)C[C@@H](C1=O)N2C(=O)CC1CCC(F)(F)CC1 (stereo partly drawn) | Active | Active | – | – | –
2 | 227 ng/mL | 9% | 20% | > 50 µM | 109 ng·h/mL | 109 mL/min/kg | 1130 ng/mL | 0.145 mL/h/10^6 cells | CC(C)(C)OC(=O)n1c2c(c3ccccc31)C[C@H]1C(=O)N3C[C@@H](CC(=O)O)C[C@H]3[C@@H]2N1C(=O)CC1CCC(F)(F)CC1 | – | – | inactive | inactive | Dose-dependent effect
